The results in this text go back to ChEMBL document CHEMBL1156174, “Antiproliferative activity of synthetic naphthoquinones related to lapachol. First synthesis of 5-hydroxylapachol” (Bioorg Med Chem, 2010).

For one data set, the system named is SW1573. Briefly: Growth inhibition of human SW1573 cells after 48 hrs by sulforhodamine B assay. Format: functional. The conditions noted are these: SW1573, 48 h. Summed up: (§1)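 Cells in RPMI 1640 with 5% heat-inactivated FCS and 2 mM L-glutamine at 37 °C, 5% CO2. Seeded per well: 7500 (HBL-100, SW1573), 15,000 (A2780, HeLa, T47D) or 20,000 (WiDr). Drug added day 1 in triplicate dilutions (DMSO 0.25% v/v) for 48 h. Cells fixed with cold TCA, 60 min, 4 °C, then SRB stained and read at 492 nm. NCI percentage-growth formulas used; GI50 taken at PG +50.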

The next data set relates to WiDr. Briefly: Growth inhibition of human WiDr cells after 48 hrs by sulforhodamine B assay. Format: functional. Summed up:
as §1

Another data set has as its system HBL-100. Briefly: Growth inhibition of human HBL100 cells after 48 hrs by sulforhodamine B assay. The class given is functional. The conditions noted are these: HBL-100, 48 h. Summed up:
as §1

Another data set relates to HeLa. Briefly: Growth inhibition of human HeLa cells after 48 hrs by sulforhodamine B assay. Format: functional. Summed up:
as §1

In a further data set the test system is T47D. Briefly: Growth inhibition of human T47D cells after 48 hrs by sulforhodamine B assay. The class given is functional. A digest of the protocol:
as §1

The next data set has as its system A2780. Briefly: Growth inhibition of human A2780 cells after 48 hrs by sulforhodamine B assay. Format: functional. The settings on record: A2780, 48 h. A digest of the protocol:
as §1

A further data set deals with Artemia salina. Briefly: Toxicity in Artemia salina. The class given is organism-based. The conditions noted are these: in vivo.

Take `NC1=CC(=O)c2cccc(O)c2C1=O`: the GI50 in the data set with SW1573 was 2 µM; in the data set with WiDr, 3.5 µM; in the data set with HBL-100, 2.9 µM; in the data set on HeLa, 5.7 µM; in the data set with T47D it was 4 µM; with A2780 it was 3.1 µM.

Turning to `CC(C)=CCC1=C(O)C(=O)c2cccc(O)c2C1=O`, the GI50 in the data set with SW1573 was determined as 0.7 µM; with WiDr, 6.3 µM; in the data set on HBL-100, 0.6 µM; in the data set on HeLa, 0.42 µM; in the data set with T47D it was 8.1 µM; in the data set with A2780 it was 0.57 µM.

Regarding `C=CC(C)(C)C1=C(O)C(=O)c2cccc(O)c2C1=O`, the GI50 in the data set with SW1573 came out at 36 µM; with WiDr, 31 µM; with HBL-100, 31 µM; in the data set on HeLa, 28 µM; in the data set with T47D, 27 µM; in the data set on A2780, 26 µM.

Take `CC(C)=CCOC1=CC(=O)c2c(O)cccc2C1=O`: the GI50 in the data set with SW1573 turned out to be 17 µM; in the data set with WiDr it was 18 µM; in the data set on HBL-100, 27 µM; in the data set on HeLa it was 18 µM; in the data set with T47D it was 28 µM; in the data set with A2780 it was 12 µM.

As to `CC1(C)C2=C(OC1CI)C(=O)c1cccc(O)c1C2=O` (centres undefined), the GI50 was determined as 1.3 µM in the data set with SW1573; 2 µM in the data set with WiDr; 1.9 µM with HBL-100; 1.7 µM in the data set on HeLa; 1.8 µM in the data set on T47D; 1.7 µM in the data set on A2780.

Consider `CC(C)(I)C1CC2=C(O1)C(=O)c1cccc(O)c1C2=O` (centres undefined), for which the GI50 in the data set on SW1573 was 2.3 µM; with WiDr it was 1.9 µM; with HBL-100 it was 2 µM; with HeLa, 2.4 µM; with T47D, 2.3 µM; with A2780 it was 2.1 µM.

As to `CC(C)=CCOC1=C(CC=C(C)C)C(=O)c2c(O)cccc2C1=O`, the GI50 with SW1573 was 4.3 µM; in the data set with WiDr, 11 µM; in the data set with HBL-100 it was 1.6 µM; with HeLa, 1.9 µM; in the data set with T47D it was 21 µM; in the data set on A2780, 1 µM.

In the case of `CC(C)=CCC1=C(O)C(=O)c2c(O)cccc2C1=O`, the GI50 stood at 18 µM with SW1573; 19 µM in the data set with WiDr; 21 µM in the data set with HBL-100; 2.6 µM in the data set with HeLa; 30 µM with T47D; 3.9 µM with A2780.

Take `COC1=C(CC=C(C)C)C(=O)c2c(OC)cccc2C1=O`: the GI50 stood at 5.8 µM in the data set on SW1573; 28 µM in the data set on WiDr; 17 µM in the data set with HBL-100; 18 µM with HeLa; 45 µM in the data set with T47D; 21 µM in the data set with A2780.

In the case of `C=C(C)C1CC2=C(O1)C(=O)c1cccc(O)c1C2=O` (centres undefined), the 50% growth inhibitory concentration (GI50) with SW1573 came to 0.83 µM; in the data set with WiDr, 2 µM; with HBL-100, 0.94 µM; in the data set with HeLa, 0.8 µM; in the data set with T47D, 2.2 µM; with A2780, 0.82 µM.

On to `CC(C)(O[N+](=O)[O-])C1CC2=C(O1)C(=O)c1cccc(O)c1C2=O` (centres undefined), for which the GI50 in the data set with SW1573 was 2.8 µM; in the data set with WiDr it was 18 µM; with HBL-100, 2.8 µM; in the data set with HeLa it was 2.2 µM; in the data set with T47D, 23 µM; with A2780, 2.2 µM.

On to `CC1(C)CCC2=C(O1)C(=O)c1cccc(O)c1C2=O`, for which the GI50 in the data set with SW1573 was 2.7 µM; in the data set on WiDr, 18 µM; with HBL-100 it was 2.6 µM; in the data set on HeLa, 12 µM; in the data set on T47D, 21 µM; in the data set with A2780 it was 3.2 µM.

Turning to `CC(C)=CCOC1=CC(=O)c2cccc(O)c2C1=O`, the 50% growth inhibitory concentration (GI50) in the data set on SW1573 was 7.7 µM; in the data set with WiDr it was 7.3 µM; in the data set on HBL-100, 19 µM; with HeLa, 4.5 µM; in the data set on T47D, 23 µM; with A2780 it was 2 µM.

Consider `CC1(C)C2=C(OC1CI)C(=O)c1c(O)cccc1C2=O` (centres undefined), for which the GI50 with SW1573 was determined as 0.4 µM; in the data set with WiDr, 2 µM; in the data set with HBL-100, 0.41 µM; in the data set with HeLa, 1.3 µM; in the data set on T47D, 2.5 µM; in the data set with A2780, 1.6 µM.

With `C=CC(C)(C)C1=C(O)C(=O)c2c(O)cccc2C1=O`, the concentration for 50% growth inhibition (GI50) with SW1573 came out at 3.8 µM; with WiDr, 23 µM; in the data set with HBL-100, 16 µM; in the data set with HeLa, 24 µM; in the data set with T47D, 30 µM; in the data set with A2780, 21 µM.

Regarding `CC(C)=CCOC1=C(CC=C(C)C)C(=O)c2cccc(O)c2C1=O`, the concentration for 50% growth inhibition (GI50) in the data set on SW1573 turned out to be 5.1 µM; in the data set on WiDr, 22 µM; in the data set on HBL-100 it was 20 µM; in the data set on HeLa, 20 µM; in the data set on T47D, 28 µM; in the data set on A2780, 5.9 µM.

In the case of `COC1=C(CC=C(C)C)C(=O)c2c(O)cccc2C1=O`, the GI50 amounted to 4.8 µM with SW1573; 20 µM in the data set on WiDr; 20 µM with HBL-100; 3.5 µM in the data set with HeLa; 22 µM in the data set with T47D; 1.8 µM in the data set on A2780.

Turning to `O=C1C=C(O)c2cccc(O)c2C1=O`, the GI50 in the data set on SW1573 is 86 µM; in the data set on WiDr, > 100 µM; in the data set with HBL-100 it was > 100 µM; in the data set with HeLa, 90 µM; in the data set on T47D, > 100 µM; in the data set on A2780, 28 µM.

As for `O=C1C=C(O)c2c(O)cccc2C1=O`, the GI50 with SW1573, in the data set on WiDr, in the data set with HBL-100, in the data set with HeLa, with T47D and with A2780 was > 100 µM throughout.

Turning to `CC1(C)C=CC2=C(O1)C(=O)c1c(O)cccc1C2=O`, the GI50 was determined as 4.8 µM in the data set on SW1573; 19 µM with WiDr; 3.9 µM in the data set on HBL-100; 2.3 µM in the data set with HeLa; 19 µM in the data set with T47D; 2.4 µM with A2780.

Take `CC(C)(O[N+](=O)[O-])C1CC2=C(O1)C(=O)c1ccccc1C2=O` (centres undefined): the GI50 with SW1573 was 2.5 µM; with WiDr it was 4.8 µM; in the data set on HBL-100, 2.1 µM; with HeLa, 1.8 µM; in the data set with T47D, 20 µM; with A2780, 2.1 µM.

Regarding `CN(C)C1=CC(=O)c2c(O)cccc2C1=O`, the concentration for 50% growth inhibition (GI50) with SW1573 turned out to be 35 µM; with WiDr, 32 µM; in the data set with HBL-100, 30 µM; with HeLa, 19 µM; in the data set on T47D, 38 µM; with A2780, 16 µM.

`CN(C)C1=CC(=O)c2cccc(O)c2C1=O`: the 50% growth inhibitory concentration (GI50) with SW1573 amounted to 5.3 µM; with WiDr, 17 µM; with HBL-100, 5.7 µM; in the data set on HeLa it was 7.1 µM; in the data set on T47D it was 34 µM; in the data set with A2780, 2.4 µM.

With `CC1(C)CCC2=C(O1)C(=O)c1ccccc1C2=O` [ALPHA-LAPACHONE], the GI50 with SW1573 was determined as 3.1 µM; in the data set on WiDr, 26 µM; in the data set with HBL-100 it was 14 µM; in the data set on HeLa, 15 µM; in the data set on T47D, 25 µM; in the data set with A2780, 4 µM.

With `C=C(C)C1CC2=C(O1)C(=O)c1ccccc1C2=O` (stereo not drawn) [DEHYDROISO-ALPHA-LAPACHONE], the GI50 in the data set with SW1573 is 1.9 µM; with WiDr it was 2.7 µM; in the data set with HBL-100, 2.3 µM; in the data set with HeLa it was 2.1 µM; in the data set with T47D, 21 µM; in the data set on A2780 it was 2.6 µM.

For `O=C1C=CC(=O)c2c(O)cccc21` [JUGLONE], the GI50 in the data set on SW1573 was found to be 50 µM; in the data set on WiDr, 81 µM; with HBL-100, 66 µM; in the data set on HeLa, 89 µM; in the data set on T47D it was 77 µM; in the data set with A2780, 64 µM.

Take `CC(C)=CCC1=C(O)C(=O)c2ccccc2C1=O` [LAPACHOL]: the GI50 with SW1573 amounted to 34 µM; in the data set on WiDr, 36 µM; in the data set on HBL-100 it was 7.8 µM; in the data set on HeLa, 2.3 µM; in the data set with T47D, 76 µM; in the data set on A2780, 1.9 µM. In the data set on Artemia salina, the Activity turned out to be 5 ppm.

With `CC1(C)CCC2=C(O1)c1ccccc1C(=O)C2=O` [LAPACHONE], the GI50 was 0.76 µM with SW1573; 2 µM with WiDr; 0.69 µM with HBL-100; 0.81 µM in the data set with HeLa; 2.3 µM in the data set on T47D; 1.1 µM in the data set with A2780.
